From PMC12130796 (Clinical Cancer Research, 2025)
pEC50: −log10 of the molar value. Where two headings read alike, the source gives them in different places.

Legend:
[1] = Plasma pharmacokinetics of paclitaxel and metabolites; assay type: in vivo, human
[2] = cited from earlier work
CYP2C8 = conditions: cited from earlier work
OATP1B2 = conditions: via inhibition of OATP1B2 in dorsal root ganglia cells; cited from earlier work
[3] = Plasma pharmacokinetics of nilotinib in the combination; assay type: in vivo; conditions: human, oral, Mean nilotinib AUC(0–24hours)
AOGCT KGN cells = conditions: read-out: EC50, inhibition of proliferation; KGN cells in vitro; cited from earlier work
patients with AOGCT = conditions: case report, one patient with AOGCT, cited from earlier work
[4] = system: patients with relapsed ovarian sex cord–stromal tumors; conditions: weekly paclitaxel monotherapy, phase 2 arm, 32 patients (84% AOGCT); cited from earlier work
E-cadherin, vimentin = assay: EMT immunofluorescence assay in tumor biopsies, log10; assay type: in vivo, human; conditions: single-agent paclitaxel, C1D2 biopsies
[5] = system: serine 10-phosphorylated histone H3 (pHH3); assay: pHH3 quantitative immunofluorescence; assay type: in vivo, human; conditions: C1D2 biopsies (after paclitaxel alone) relative to baseline, P = 0.0031
Summary of the method: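 Adult patients with solid tumours received IV test taxane on days 1, 8 and 15 of 28-day cycles, with oral kinase inhibitor started C1D3 during dose expansion. 18-gauge core biopsies were taken at baseline, C1D2 and C1D28, snap-frozen, thawed in neutral buffered formalin, paraffin-embedded and cut at 5 micron for quantitative IFA. Per-patient means were compared by unpaired t test assuming unequal variances.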

Structure (SMILES): Cc1cn(-c2cc(NC(=O)c3ccc(C)c(Nc4nccc(-c5cccnc5)n4)c3)cc(C(F)(F)F)c2)cn1 [nilotinib]
- Effect of nilotinib coadministration on plasma paclitaxel exposures ([1]; day 8 vs day 1, DL2 vs DL3): does not modulate plasma paclitaxel exposures
- Published mean AUC(0–24hours) ([2]; nilotinib monotherapy): 3,848 ± 1,116 μmol/L × minutes
- Cmax ([2]; read-out: Clinical Cmax, 300 mg twice-daily dosing): ~2000 nM
- Effect on CYP2C8-mediated 6α-hydroxypaclitaxel formation (CYP2C8): inhibits
- Effect on paclitaxel-induced peripheral neuropathy (OATP1B2): attenuates paclitaxel-induced peripheral neuropathy
- AUC(0-t) ([3]; day 8, DL2 (300 mg nilotinib twice daily, 80 mg/m^2 paclitaxel)): 51.2 µM·h
- AUC(0-t) ([3]; day 8, DL3 (400 mg nilotinib twice daily, 80 mg/m^2 paclitaxel)): 90.4 µM·h
- pEC50 (AOGCT KGN cells): 4.88

Structure (SMILES): Cc1ccc(NC(=O)c2ccc(CN3CCN(C)CC3)cc2)cc1Nc1nccc(-c2cccnc2)n1 [Imatinib]
- Duration of stable disease (patients with AOGCT; ref 36): over 16 months
- Duration of stable disease (patients with AOGCT; ref 37): 12 months

Structure (SMILES): CC(=O)O[C@H]1C(=O)[C@@]2(C)[C@H]([C@H](OC(=O)c3ccccc3)[C@]3(O)C[C@H](OC(=O)[C@H](O)[C@@H](NC(=O)c4ccccc4)c4ccccc4)C(C)=C1C3(C)C)[C@]1(OC(C)=O)CO[C@@H]1C[C@@H]2O [paclitaxel]
- Dose proportionality of plasma concentrations ([1]; across the two doses tested (60 and 80 mg/m^2)): dose-proportional
- Progression-free survival [4]: 14.7 months
- Change in tumor EMT phenotype (E-cadherin, vimentin): no obvious biologically relevant changes in EMT phenotype
- Change in mitotic arrest marker pHH3 [5]: significant increase
